Assays:
MRC-5SV2 cytotoxicity = assay type: cell-based, human; conditions: human, MRC-5SV2 cells, MRC-5 CC50, MRC-5SV2 cells, 3 days incubation
Summary of the method: (§1)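 MRC-5SV2 cells (3×10^4 cells/mL) in MEM with Earl's salts, L-glutamine, NaHCO3 and 5% inactivated FCS, at 37 °C and 5% CO2. Exposure to test compound (ten 4-fold dilutions, top 64 μM, <1% DMSO) lasted 3 days. Resazurin was then added for 4 h at 37 °C, with fluorescence read at ex 550/em 590 nm. CC50 from % reduction relative to untreated (100%) and medium-only (0%) controls.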

[1] = test system: T. b. rhodesiense (STIB-900 strain); test: In vitro activity against T. b. rhodesiense; assay type: cell-based; conditions: Trypanosoma brucei, read-out: T. b. rhod. EC50
Summary of the method: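 STIB-900 parasites, axenic in HMI-9 with 10% FBS at 37 °C and 5% CO2, seeded at 4×10^3 parasites/well. Test compound was given as ten 4-fold dilutions (top 64 μM, <1% DMSO). Growth period […], then resazurin added and fluorescence measured after 24 h. IC50 from a sigmoid variable-slope fit versus untreated controls; mean ± SEM, 2–4 experiments. Suramin as reference.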

[2] = test system: primary peritoneal mouse macrophages (PMM); test: PMM cytotoxicity; assay type: cell-based; conditions: read-out: PMM CC50; primary peritoneal mouse macrophages
PMM cytotoxicity = assay type: cell-based, mouse; conditions: Swiss, mouse, PMM CC50, primary peritoneal mouse macrophages
[3] = Microsomal stability assay, hamster; assay type: in vitro ADME; conditions: hamster microsomal (S9) fractions, % remaining parent compound; for remaining at 0 h: 0 min; for remaining at 0.25 h: 15 min; for remaining at 0.5 h: 30 min; for remaining at 1 h: 60 min
[4] = test system: T. cruzi Tulahuen CL2 β-galactosidase strain; test: In vitro activity against T. cruzi intracellular amastigotes in MRC-5SV2 cells; assay type: cell-based; conditions: Trypanosoma cruzi, MRC-5 SV2, 168 h, read-out: T. cruzi EC50
Summary of the method: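 Nifurtimox-sensitive Tulahuen CL2 β-galactosidase parasites infected MRC-5SV2 fibroblasts in MEM with 200 mM L-glutamine, 16.5 mM NaHCO3 and 5% inactivated FCS, at 37 °C and 5% CO2. Wells held 4×10^3 cells and 4×10^4 parasites. Test compound was given as ten 4-fold dilutions (top 64 μM, <1% DMSO) for 7 days. CPRG was then added for 4 h at 37 °C and absorbance read at 540 nm. IC50 from % reduction versus untreated-infected controls; mean ± SEM, 2–4 experiments. Benznidazole reference.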

[5] = Microsomal stability assay, human; assay type: in vitro ADME; conditions: pooled human liver microsomes (microsomal (S9) fractions), % remaining parent compound; for remaining at 0 h: 0 min; for remaining at 0.25 h: 15 min; for remaining at 0.5 h: 30 min; for remaining at 1 h: 60 min
[6] = test system: T. b. brucei (Squib 427 strain); test: In vitro activity against T. b. brucei; assay type: cell-based; conditions: Trypanosoma brucei, read-out: T. b. bruc. EC50
[7] = test system: L. infantum MHOM/MA (BE)/67; assay type: cell-based, Leishmania infantum; conditions: versus compound 9
Summary of the method: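 Intracellular amastigotes of hamster spleen origin infected Swiss mouse peritoneal macrophages (elicited 2 days with 2% potato starch), in RPMI-1640 with 5% inactivated FCS, at 37 °C and 5% CO2, 4.5×10^5 parasites/well. Test compound (ten 4-fold dilutions, top 64 μM, <1% DMSO) was added 2 h post-infection. After 5 days, amastigotes/macrophage were counted after 10% Giemsa. IC50 was derived from % reduction versus controls; mean ± SEM, 2–4 experiments. Miltefosine reference.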

MRC-5SV2 cells = test: MRC-5SV2 cytotoxicity; assay type: cell-based, human; conditions: read-out: MRC-5 CC50, 3 days incubation
Summary of the method: as §1

| SMILES | CC50 at 3 days (MRC-5SV2 cytotoxicity) [µM] | EC50 [1] [µM] | CC50 at 5 days (PMM cytotoxicity) [µM] | remaining at 0 h ([3]; CYP – NADPH (Phase-I)) [%] | remaining at 0.25 h ([3]; CYP – NADPH (Phase-I)) [%] | remaining at 0.5 h ([3]; CYP – NADPH (Phase-I)) [%] | remaining at 1 h ([3]; CYP – NADPH (Phase-I)) [%] | remaining at 0 h ([3]; UGT Enz. (Phase-II)) [%] | remaining at 0.25 h ([3]; UGT Enz. (Phase-II)) [%] | remaining at 0.5 h ([3]; UGT Enz. (Phase-II)) [%] | remaining at 1 h ([3]; UGT Enz. (Phase-II)) [%] | EC50 [4] [µM] | remaining at 0 h ([5]; CYP – NADPH (Phase-I)) [%] | remaining at 0.25 h ([5]; CYP – NADPH (Phase-I)) [%] | remaining at 0.5 h ([5]; CYP – NADPH (Phase-I)) [%] | remaining at 1 h ([5]; CYP – NADPH (Phase-I)) [%] | remaining at 0 h ([5]; UGT Enz. (Phase-II)) [%] | remaining at 0.25 h ([5]; UGT Enz. (Phase-II)) [%] | remaining at 0.5 h ([5]; UGT Enz. (Phase-II)) [%] | EC50 [6] [µM] | other results |
| --- | --- | --- | --- | --- | --- | --- | --- | --- | --- | --- | --- | --- | --- | --- | --- | --- | --- | --- | --- | --- | --- |
| Cc1ncnc2c1c(Cl)cn2[C@@H]1O[C@H](CO)[C@@H](O)[C@H]1O [compound 7] | 54.8 ± 2.52 | 0.84 ± 0.63 | > 64 | 100 | 95 | 93 | 93 | 100 | 96 | 100 | 102 | 3.61 ± 1.24 | 100 | 96 | 97 | 96 | 100 | 102 | 97 | 4.78 ± 2.19 | CC50 [2]: 32 µM; remaining at 1 h ([5]; UGT Enz. (Phase-II)): 96% |
| CCc1cn([C@@H]2O[C@H](CO)[C@@H](O)[C@H]2O)c2ncnc(C)c12 [compound 13] | > 64 | 0.43 ± 0.06 | > 64 | 100 | 93 | 102 | 91 | 100 | 101 | 103 | 108 | 2.54 ± 0.47 | 100 | 89 | 92 | 96 | 100 | 105 | 102 | 0.75 ± 0.18 | fold improved activity against L. infantum compared to the 7-methyl analogue 9 [7]: 8 fold; remaining at 1 h ([5]; UGT Enz. (Phase-II)): 96% |
| CCc1cn([C@@H]2O[C@H](CO)[C@@H](O)[C@H]2O)c2ncnc(N)c12 [compound 39, 7-ethyl-7-deazaadenosine] | 50.4 | 0.5 ± 0.03 | > 64 |  |  |  |  |  |  |  |  | 0.99 ± 0.25 |  |  |  |  |  |  |  | 0.65 ± 0.02 | CC50 (MRC-5SV2 cells): > 64 µM |
| CCOc1ncnc2c1c(CC)cn2[C@@H]1O[C@H](CO)[C@@H](O)[C@H]1O [compound 42] | 52.5 | 2.06 ± 0.51 | > 64 |  |  |  |  |  |  |  |  | 7.71 ± 0.91 |  |  |  |  |  |  |  | 1.25 ± 0.06 | CC50 (MRC-5SV2 cells): > 64 µM |
